Measured values as given in ChEMBL document CHEMBL1157665, “Novel 4-thiazolidinone derivatives as potential antifungal and antibacterial drugs” (2010).
Values after ≈ are worked out from the molar mass of the structure shown.

Columns and labels:
[1] = system: Pseudomonas aeruginosa; assay: Antibacterial activity against Pseudomonas aeruginosa ATCC 27853 after 72 hrs by serial sub-cultivation method; assay type: functional; settings: ATCC 27853, 72 h
Method in brief: (§1)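 MBC was found by serial sub-cultivation of 2 µl from the MIC wells into plates holding 100 µl broth per well, then incubation for 72 h. MBC is the lowest concentration with no visible growth, i.e. 99.5% killing of the original inoculum. Bacterial inoculum was 1.0 × 10^4 cfu per well in LB broth. Duplicate, repeated three times.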

[2] = system: Aspergillus flavus; assay: Antifungal activity against Aspergillus flavus ATCC 9643 after 72 hrs by serial dilution method; assay type: functional; settings: ATCC 9643, 72 h
Method in brief: (§2)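 Fungi were kept on malt agar at 4 °C and sub-cultured monthly. Spores were washed off the agar with sterile 0.85% saline containing 0.1% Tween 80 (v/v). Modified microdilution in 96-well plates. MIC is the lowest concentration with no visible growth under the binocular microscope. Inoculum checked on malt agar for contamination and validity.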

[3] = system: Micrococcus flavus; assay: Antibacterial activity against Micrococcus flavus ATCC 10240 after 24 hrs; assay type: functional; settings: ATCC 10240, 24 h
Method in brief: (§3)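 Broth microdilution MIC in 96-well plates. Compounds in LB broth with bacterial inoculum of 1.0 × 10^4 cfu per well, from suspensions adjusted with sterile saline to 1.0 × 10⁵ CFU/ml. Incubated 24 h at […] as printed. MIC taken as the lowest concentration with no visible growth under the binocular microscope. OD at 655 nm also read against blank. Streptomycin and ampicillin as positive controls. Duplicate, repeated three times.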

[4] = system: Bacillus cereus; assay: Antibacterial activity against Bacillus cereus clinical isolate after 24 hrs; assay type: functional; method in brief: as §3
[5] = system: Penicillium ochrochloron; assay: Antifungal activity against Penicillium ochrochloron ATCC 9112 after 72 hrs by serial dilution method; assay type: functional; settings: ATCC 9112, 72 h; method in brief: as §2
[6] = system: Escherichia coli; assay: Antibacterial activity against Escherichia coli ATCC 35210 after 72 hrs by serial sub-cultivation method; assay type: functional; settings: ATCC 35210, 72 h; method in brief: as §1
[7] = system: Talaromyces funiculosus; assay: Antifungal activity against Penicillium funiculosum ATCC 36839 after 72 hrs by serial sub-cultivation method; assay type: functional; settings: ATCC 36839, 72 h
Method in brief: (§4)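 MFC was found by serial sub-cultivation of 2 µl into plates holding 100 µl broth per well, then incubation 72 h at 28 °C. MFC is the lowest concentration with no visible growth, taken as 99.5% killing of the original inoculum. Spore inocula came from malt agar cultures washed with 0.85% saline and 0.1% Tween 80.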

[8] = system: Pseudomonas aeruginosa; assay: Antibacterial activity against Pseudomonas aeruginosa ATCC 27853 after 24 hrs; assay type: functional; settings: ATCC 27853, 24 h; method in brief: as §3
[9] = system: Aspergillus fumigatus; assay: Antifungal activity against Aspergillus fumigatus plant isolate after 72 hrs by serial dilution method
[10] = system: Fulvia fulva; assay: Antifungal activity against Fulvia fulva TK 5318 after 72 hrs by serial sub-cultivation method; assay type: functional; settings: TK 5318, 72 h; method in brief: as §4
[11] = system: Aspergillus niger; assay: Antifungal activity against Aspergillus niger ATCC 6275 after 72 hrs by serial sub-cultivation method; assay type: functional; settings: ATCC 6275, 72 h; method in brief: as §4
[12] = system: Trichoderma viride; assay: Antifungal activity against Trichoderma viride IAM 5061 after 72 hrs by serial dilution method; assay type: functional; settings: IAM 5061, 72 h; method in brief: as §2
[13] = system: Staphylococcus aureus; assay: Antibacterial activity against Staphylococcus aureus ATCC 6538 after 24 hrs; assay type: functional; settings: ATCC 6538, 24 h; method in brief: as §3
[14] = system: Aspergillus fumigatus; assay: Antifungal activity against Aspergillus fumigatus plant isolate after 72 hrs by serial sub-cultivation method
[15] = system: Escherichia coli; assay: Antibacterial activity against Escherichia coli ATCC 35210 after 24 hrs; assay type: functional; settings: ATCC 35210, 24 h; method in brief: as §3
[16] = system: Aspergillus niger; assay: Antifungal activity against Aspergillus niger ATCC 6275 after 72 hrs by serial dilution method; assay type: functional; settings: ATCC 6275, 72 h; method in brief: as §2
[17] = system: Proteus mirabilis; assay: Antibacterial activity against Proteus mirabilis after 72 hrs by serial sub-cultivation method; assay type: functional; method in brief: as §1
[18] = system: Salmonella typhimurium; assay: Antibacterial activity against Salmonella Typhimurium ATCC 13311 after 72 hrs by serial sub-cultivation method; assay type: functional, Salmonella enterica subsp. enterica serovar Typhimurium; settings: Salmonella enterica, ATCC 13311, 72 h; method in brief: as §1
[19] = system: Aspergillus flavus; assay: Antifungal activity against Aspergillus flavus ATCC 9643 after 72 hrs by serial sub-cultivation method; assay type: functional; settings: ATCC 9643, 72 h; method in brief: as §4
[20] = system: Listeria monocytogenes; assay: Antibacterial activity against Listeria monocytogenes NCTC 7973 after 72 hrs by serial sub-cultivation method; assay type: functional; settings: NCTC 7973, 72 h; method in brief: as §1
[21] = system: Proteus mirabilis; assay: Antibacterial activity against Proteus mirabilis after 24 hrs; assay type: functional; method in brief: as §3
[22] = system: Salmonella typhimurium; assay: Antibacterial activity against Salmonella Typhimurium ATCC 13311 after 24 hrs; assay type: functional, Salmonella enterica subsp. enterica serovar Typhimurium; settings: Salmonella enterica, ATCC 13311, 24 h; method in brief: as §3
[23] = system: Talaromyces funiculosus; assay: Antifungal activity against Penicillium funiculosum ATCC 36839 after 72 hrs by serial dilution method; assay type: functional; settings: ATCC 36839, 72 h; method in brief: as §2
[24] = system: Aspergillus versicolor; assay: Antifungal activity against Aspergillus versicolor ATCC 11730 after 72 hrs by serial sub-cultivation method; assay type: functional; settings: ATCC 11730, 72 h; method in brief: as §4
[25] = system: Fulvia fulva; assay: Antifungal activity against Fulvia fulva TK 5318 after 72 hrs by serial dilution method; assay type: functional; settings: TK 5318, 72 h; method in brief: as §2
[26] = system: Micrococcus flavus; assay: Antibacterial activity against Micrococcus flavus ATCC 10240 after 72 hrs by serial sub-cultivation method; assay type: functional; settings: ATCC 10240, 72 h; method in brief: as §1
[27] = system: Penicillium ochrochloron; assay: Antifungal activity against Penicillium ochrochloron ATCC 9112 after 72 hrs by serial sub-cultivation method; assay type: functional; settings: ATCC 9112, 72 h; method in brief: as §4
[28] = system: Listeria monocytogenes; assay: Antibacterial activity against Listeria monocytogenes NCTC 7973 after 24 hrs; assay type: functional; settings: NCTC 7973, 24 h; method in brief: as §3
[29] = system: Staphylococcus aureus; assay: Antibacterial activity against Staphylococcus aureus ATCC 6538 after 72 hrs by serial sub-cultivation method; assay type: functional; settings: ATCC 6538, 72 h; method in brief: as §1
[30] = system: Trichoderma viride; assay: Antifungal activity against Trichoderma viride IAM 5061 after 72 hrs by serial sub-cultivation method; assay type: functional; settings: IAM 5061, 72 h; method in brief: as §4
[31] = system: Aspergillus versicolor; assay: Antifungal activity against Aspergillus versicolor ATCC 11730 after 72 hrs by serial dilution method; assay type: functional; settings: ATCC 11730, 72 h; method in brief: as §2
[32] = system: Bacillus cereus; assay: Antibacterial activity against Bacillus cereus clinical isolate after 72 hrs by serial sub-cultivation method; assay type: functional; method in brief: as §1

Row | SMILES | MBC [1] [µM] | MIC [2] [µM] | MIC [3] [µM] | MIC [4] [µM] | MIC [5] [µM] | MBC [6] [µM] | MFC [7] [µM] | MIC [8] [µM] | MIC [9] [µM] | MFC [10] [µM] | MFC [11] [µM] | MIC [12] [µM] | MIC [13] [µM] | MFC [14] [µM] | MIC [15] [µM] | MIC [16] [µM] | MBC [17] [µM] | MBC [18] [µM] | MFC [19] [µM] | MBC [20] [µM] | other results
1 | O=C1N/C(=N/c2nc(C34CC5CC(CC(C5)C3)C4)cs2)S/C1=C\c1cccc([N+](=O)[O-])c1 | 43 (≈ 20.1 µg/mL) | 16.1 (≈ 7.51 µg/mL) | 21.5 (≈ 10 µg/mL) | 16.1 (≈ 7.51 µg/mL) | 10.8 (≈ 5.04 µg/mL) | 21.5 (≈ 10 µg/mL) | 21.5 (≈ 10 µg/mL) | 21.5 (≈ 10 µg/mL) | 16.1 (≈ 7.51 µg/mL) | 16.1 (≈ 7.51 µg/mL) | 21.5 (≈ 10 µg/mL) | 5.4 (≈ 2.52 µg/mL) | 21.5 (≈ 10 µg/mL) | 21.5 (≈ 10 µg/mL) | 21.5 (≈ 10 µg/mL) | 10.8 (≈ 5.04 µg/mL) | 64.5 (≈ 30.1 µg/mL) | 21.5 (≈ 10 µg/mL) | 21.5 (≈ 10 µg/mL) | 43 (≈ 20.1 µg/mL) | MIC [21]: 43 µM (≈ 20.1 µg/mL); MIC [22]: 10.8 µM (≈ 5.04 µg/mL); MIC [23]: 10.8 µM (≈ 5.04 µg/mL); MFC [24]: 21.5 µM (≈ 10 µg/mL); MIC [25]: 10.8 µM (≈ 5.04 µg/mL); MBC [26]: 43 µM (≈ 20.1 µg/mL); MFC [27]: 21.5 µM (≈ 10 µg/mL); MIC [28]: 21.5 µM (≈ 10 µg/mL); MBC [29]: 43 µM (≈ 20.1 µg/mL); MFC [30]: 10.8 µM (≈ 5.04 µg/mL); MIC [31]: 16.1 µM (≈ 7.51 µg/mL); MBC [32]: 21.5 µM (≈ 10 µg/mL)
2 | O=C1N/C(=N/c2nc(C34CC5CC(CC(C5)C3)C4)cs2)S/C1=C\c1ccc([N+](=O)[O-])cc1 | 43 (≈ 20.1 µg/mL) | 16.1 (≈ 7.51 µg/mL) | 21.5 (≈ 10 µg/mL) | 21.5 (≈ 10 µg/mL) | 16.1 (≈ 7.51 µg/mL) | 43 (≈ 20.1 µg/mL) | 21.5 (≈ 10 µg/mL) | 21.5 (≈ 10 µg/mL) | 16.1 (≈ 7.51 µg/mL) | 21.5 (≈ 10 µg/mL) | 21.5 (≈ 10 µg/mL) | 10.8 (≈ 5.04 µg/mL) | 16.1 (≈ 7.51 µg/mL) | 21.5 (≈ 10 µg/mL) | 21.5 (≈ 10 µg/mL) | 10.8 (≈ 5.04 µg/mL) | 64.5 (≈ 30.1 µg/mL) | 21.5 (≈ 10 µg/mL) | 21.5 (≈ 10 µg/mL) | 43 (≈ 20.1 µg/mL) | MIC [21]: 43 µM (≈ 20.1 µg/mL); MIC [22]: 21.5 µM (≈ 10 µg/mL); MIC [23]: 21.5 µM (≈ 10 µg/mL); MFC [24]: 21.5 µM (≈ 10 µg/mL); MIC [25]: 16.1 µM (≈ 7.51 µg/mL); MBC [26]: 21.5 µM (≈ 10 µg/mL); MFC [27]: 21.5 µM (≈ 10 µg/mL); MIC [28]: 21.5 µM (≈ 10 µg/mL); MBC [29]: 43 µM (≈ 20.1 µg/mL); MFC [30]: 21.5 µM (≈ 10 µg/mL); MIC [31]: 16.1 µM (≈ 7.51 µg/mL); MBC [32]: 21.5 µM (≈ 10 µg/mL)
